ChEMBL document CHEMBL2069286, “Discovery and biological evaluation of novel 4-amino-2-phenylpyrimidine derivatives as potent and orally active GPR119 agonists” (Bioorg Med Chem, 2012)
pIC50: −log10 of the molar value. The source made the active and inactive calls. No cut-off for these calls is given here.

How the values were obtained:
[1] = biological target: T1, Glucose-dependent insulinotropic receptor (Homo sapiens) (UniProt Q8TDV5); experiment: Agonist activity at human GPR119 expressed in HEK293 cells assessed as stimulation of cAMP level incubated for 6 hrs by luciferase activity based luminometry; assay type: functional, cell-based
T1 sequence (whole entry): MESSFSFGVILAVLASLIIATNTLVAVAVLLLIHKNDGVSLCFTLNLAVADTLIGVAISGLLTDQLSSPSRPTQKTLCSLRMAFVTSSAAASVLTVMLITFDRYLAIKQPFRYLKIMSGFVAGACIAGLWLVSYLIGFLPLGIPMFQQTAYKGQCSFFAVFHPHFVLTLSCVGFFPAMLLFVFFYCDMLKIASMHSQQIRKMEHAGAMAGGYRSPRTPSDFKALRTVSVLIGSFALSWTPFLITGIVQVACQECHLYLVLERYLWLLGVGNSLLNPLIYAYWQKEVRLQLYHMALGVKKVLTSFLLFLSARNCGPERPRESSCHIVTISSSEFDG
Summary of the method: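 HEK293 cells stably expressing human GPR119 plus pCRE-luciferase reporter; 2.5×10^4 cells/well, overnight at 37 °C in 5% CO₂, then compound (DMSO) at 0.01–10 μM for 6 h. Lysis in 0.2% Triton X-100/PBS pH 7.4, luminometer read of luciferase. Triplicates per concentration. EC = concentration matching the response of reference agonist at 10 μM.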

[2] = biological target: T1, Glucose-dependent insulinotropic receptor (Homo sapiens); experiment: Intrinsic activity at human GPR119 expressed in HEK293 cells assessed as stimulation of cAMP level at 10 uM incubated for 6 hrs by luciferase activity based luminometry relative to 10 uM 2-(2-(4-bromophenyl)-6-methylpyrimidin-4-ylamino)ethanol; assay type: functional, cell-based
Summary of the method: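 Same HEK293 hGPR119/pCRE-luciferase system with 6 h exposure, lysis in 0.2% Triton X-100/PBS and luciferase read, triplicate wells. Test compound at 10 μM; response expressed as % of the luciferase signal given by the reference agonist at 10 μM.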

Cytochrome P450 1A2 = biological target: T2, Cytochrome P450 1A2 (Homo sapiens, UniProt P05177); experiment: Inhibition of CYP1A2; assay type: ADME
T2 sequence (P05177 whole entry): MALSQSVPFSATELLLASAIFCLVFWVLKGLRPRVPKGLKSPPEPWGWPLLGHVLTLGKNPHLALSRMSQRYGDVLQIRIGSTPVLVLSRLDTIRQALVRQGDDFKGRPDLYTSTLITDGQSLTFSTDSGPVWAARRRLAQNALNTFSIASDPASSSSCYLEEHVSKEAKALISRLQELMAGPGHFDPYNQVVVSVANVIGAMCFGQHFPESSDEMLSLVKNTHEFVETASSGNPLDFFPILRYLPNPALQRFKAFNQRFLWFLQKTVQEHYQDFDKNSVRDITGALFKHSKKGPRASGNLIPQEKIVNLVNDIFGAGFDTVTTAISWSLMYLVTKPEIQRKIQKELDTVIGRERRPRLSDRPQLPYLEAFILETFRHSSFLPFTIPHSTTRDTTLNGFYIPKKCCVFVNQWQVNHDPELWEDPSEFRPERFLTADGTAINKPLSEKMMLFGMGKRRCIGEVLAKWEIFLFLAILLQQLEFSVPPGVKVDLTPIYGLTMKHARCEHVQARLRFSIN

Mus musculus [3] = experiment: Antihyperglycemic activity in ICR mouse assessed as reduction in glucose levels at 1 mg/kg, po dosed post overnight fasting by oral glucose tolerance test; assay type: functional; parameters: scale not given: the % may be the effect or the level left
Summary of the method: (§1)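 Eight-week-old male ICR mice, fasted overnight, dosed orally with compound in 0.5% methylcellulose or vehicle alone. Oral glucose 2 g/kg given 10 min later. Tail-vein blood taken 30 min after glucose, and glucose measured by Glucose CII test.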

Mus musculus [4] = experiment: Antihyperglycemic activity in ICR mouse assessed as reduction in glucose levels at 3 mg/kg, po dosed post overnight fasting by oral glucose tolerance test; assay type: functional; summary of the method: as §1
Mus musculus [5] = experiment: Antihyperglycemic activity in ICR mouse assessed as reduction in glucose levels at 10 mg/kg, po dosed post overnight fasting by oral glucose tolerance test; assay type: functional; parameters: scale not given: the % may be the effect or the level left
Mus musculus [6] = experiment: Antidiabetic activity in kk/Ay mouse assessed as reduction in blood glucose at 3 mg/kg, po once daily for week by Glucose cII test; assay type: functional, organism-based; parameters: dose 3 mg/kg
Summary of the method: (§2)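 Eight-week-old male kk/Ay mice, n = 8 per group, dosed orally once daily for one week at 3 mg/kg, with 0.5% methylcellulose vehicle group. Fed-state tail-vein blood for glucose (Glucose CII), insulin and triglyceride (Triglyceride E-test). Pancreas weighed, homogenized, extracted with acid-ethanol, spun 10 min at 3000 g, supernatant insulin assayed. Mean ± SE; Dunnett's test.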

[7] = Stability in human liver microsomes; assay type: ADME, Microsome; details: read-out: Stability
[8] = Tmax in mouse at 3 mg/kg, po; assay type: ADME, organism-based; parameters: dose 3 mg/kg, route oral; details: in vivo
[9] = Tmax in monkey at 3 mg/kg, po; assay type: ADME, organism-based, Macaca mulatta; parameters: dose 3 mg/kg, route oral; details: rhesus monkey, in vivo
[10] = Half life in mouse at 1 mg/kg, iv; assay type: ADME, organism-based; parameters: dose 1 mg/kg, route intravenous; details: in vivo
[11] = Half life in monkey at 1 mg/kg, iv; assay type: ADME, organism-based, Macaca mulatta; parameters: dose 1 mg/kg, route intravenous; details: rhesus monkey, in vivo
[12] = Volume of distribution at steady state in mouse at 1 mg/kg, iv; assay type: ADME, organism-based; parameters: dose 1 mg/kg, route intravenous; details: in vivo, read-out: Vdss
[13] = Volume of distribution at steady state in monkey at 1 mg/kg, iv; assay type: ADME, organism-based, Macaca mulatta; parameters: dose 1 mg/kg, route intravenous; details: rhesus monkey, in vivo, read-out: Vdss
[14] = Total clearance in mouse at 1 mg/kg, iv; assay type: ADME, organism-based; parameters: dose 1 mg/kg, route intravenous; details: in vivo
[15] = Total clearance in monkey at 1 mg/kg, iv; assay type: ADME, organism-based, Macaca mulatta; parameters: dose 1 mg/kg, route intravenous; details: rhesus monkey, in vivo
[16] = Oral bioavailability in mouse at 3 mg/kg; assay type: ADME, organism-based; details: in vivo
[17] = Oral bioavailability in monkey at 3 mg/kg; assay type: ADME, organism-based, Macaca mulatta; details: rhesus monkey, in vivo
Mus musculus [18] = experiment: Antidiabetic activity in kk/Ay mouse assessed as reduction in plasma insulin at 3 mg/kg, po once daily for week; assay type: functional, organism-based; parameters: dose 3 mg/kg; summary of the method: as §2
Mus musculus [19] = experiment: Antidiabetic activity in kk/Ay mouse assessed as reduction in plasma triglyceride level at 3 mg/kg, po once daily for week by Triglyceride E-test; assay type: functional, organism-based; parameters: dose 3 mg/kg; summary of the method: as §2
Mus musculus [20] = experiment: Antidiabetic activity in kk/Ay mouse assessed as improvement in pancreatic insulin level at 3 mg/kg, po once daily for week

Row | SMILES | EC [1] [µM] | Intrinsic activity [2] | pIC50 (Cytochrome P450 1A2) | Activity (Mus musculus [4]) | also measured
1 | Cc1cc(NC[C@@H](O)CO)nc(-c2ccc(Br)c(F)c2)n1 | 1.2 | 346% | 5.77 |  | 
2 | Cc1cc(NCCc2ccc[n+]([O-])c2)nc(-c2ccc(Cl)cc2)n1 | 0.7 | 376% |  |  | 
3 | CCc1cc(NC[C@H](O)CO)nc(-c2ccc(Br)c(F)c2)n1 | 0.59 | 283% | 5.80 |  | Activity (Mus musculus [3]): 16%
4 | Cc1cc(NCCc2ccc[n+]([O-])c2)nc(-c2ccc(Br)cc2)n1 | 1.2 | 325% |  | inactive | Activity (Mus musculus [5]): 38%
5 | Cc1cc(NCCc2ccc[n+]([O-])c2)nc(-c2ccc(Br)cc2F)n1 | 1.5 | 268% |  | 19% | 
6 | Cc1cc(NCCc2ccc[n+]([O-])c2)nc(-c2ccc(Cl)c(Cl)c2)n1 | 0.72 | 430% |  | 15% | 
7 | Cc1cc(NCCc2ccc[n+]([O-])c2)nc(-c2ccc(Cl)c(F)c2)n1 | 0.33 | 450% |  | 25% | 
8 | Cc1cc(NC[C@H](O)CO)nc(-c2ccc(Br)c(F)c2)n1 | 2.3 | 257% |  |  | 
9 | CCc1cc(NCCc2cc[nH]c(=O)c2)nc(-c2cc(F)c(Cl)cc2F)n1 | 0.013 | 578% |  | 25% | 
10 | Cc1cc(NCCc2cc[nH]c(=O)c2)nc(-c2cc(F)c(Cl)cc2F)n1 | 0.0069 | 722% |  | 21% | 
11 | CCc1cc(NC[C@@H](O)CO)nc(-c2cc(F)c(Br)cc2F)n1 | 0.22 | 391% | 4.60 |  | Activity (Mus musculus [3]): 19%
12 | CCc1cc(NC[C@@H](O)CO)nc(-c2cc(F)c(Cl)cc2F)n1 | 0.28 | 497% | 4.46 |  | Activity (Mus musculus [6]): Active; Activity (Mus musculus [3]): 25%; CLint scaled [7]: < 20 mL/min/kg; Tmax [8]: 6 min; Tmax [9]: 2.2 h; half-life [10]: 2.2 h; half-life [11]: 4.6 h; Vd [12]: 6.9 L/kg; Vd [13]: 4.7 L/kg; clearance [14]: 35.9 mL/min/kg; clearance [15]: 12 mL/min/kg; bioavailability [16]: 86%; bioavailability [17]: 51%; Activity (Mus musculus [18]): Active; Activity (Mus musculus [19]): Active; Activity (Mus musculus [20]): Active
13 | Cc1cc(NCCc2ccc[n+]([O-])c2)nc(-c2cc(F)c(Cl)cc2F)n1 | 0.21 | 536% | 5.43 | 27% | 
14 | Cc1cc(NCCc2ccc[n+]([O-])c2)nc(-c2ccccc2)n1 |  | inactive |  |  | 
15 | CCc1ccc(CCOc2ccc(CC3SC(=O)NC3=O)cc2)nc1 (configuration not stated) |  |  |  |  | Activity (Mus musculus [6]): Active; Activity (Mus musculus [18]): Active; Activity (Mus musculus [19]): Active
16 | Cc1cc(NCCc2ccc[n+]([O-])c2)nc(-c2ccc(Br)c(F)c2)n1 | 0.22 | 573% |  | 30% | 
17 | Cc1cc(NCCc2cc[nH]c(=O)c2)nc(-c2ccc(Br)c(F)c2)n1 | 0.021 | 617% |  | 10% | 
18 | CCc1cc(NC[C@@H](O)CO)nc(-c2ccc(Cl)c(F)c2)n1 | 0.39 | 266% | 5.68 |  | Activity (Mus musculus [3]): 24%; CLint scaled [7]: 236 mL/min/kg
19 | Cc1cc(NCCc2ccc[n+]([O-])c2)nc(-c2cc(F)c(Br)c(F)c2)n1 | 0.34 | 493% |  | 15% | 
20 | Cc1cc(NCCc2cc[nH]c(=O)c2)nc(-c2cc(F)c(Br)cc2F)n1 | 0.017 | 1080% |  | 23% | 
21 | Cc1cc(NCCc2ccc[n+]([O-])c2)nc(-c2cc(F)c(Br)cc2F)n1 | 0.11 | 588% | 5.14 | 23% | 
22 | CCc1cc(NC[C@@H](O)CO)nc(-c2ccc(Br)c(F)c2)n1 | 0.19 | 284% | 5.82 |  | Activity (Mus musculus [3]): 23%; CLint scaled [7]: 168 mL/min/kg
